According to ChEMBL document CHEMBL1921779, “Pharmacological validation of Trypanosoma brucei phosphodiesterases B1 and B2 as druggable targets for African sleeping sickness” (J Med Chem, 2011):

What was measured:
[1] = Inhibition of His-tagged catalytic domain Trypanosoma brucei brucei PDEB1 expressed in baculovirus infected insect Sf21 cells
[2] = Inhibition of His-tagged catalytic domain Trypanosoma brucei brucei PDEB1 expressed in baculovirus infected insect Sf21 cells at 100 uM
Method in brief: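 Inhibitor preincubated 10 min before substrate, final DMSO 2%, 5% or 10%. BioMol green phosphate read at 620nm. Initial-velocity change versus vehicle; mean of ≥3 independent experiments.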

[3] = Inhibition of His-tagged catalytic domain Trypanosoma brucei brucei PDEB2 expressed in baculovirus infected insect Sf21 cells
[4] = system: Trypanosoma brucei brucei; test: Antitrypanosomal activity against blood stream Trypanosoma brucei brucei 427 after 48 hrs by Alamar blue assay; assay type: functional, organism-based; conditions: Trypanosoma brucei, 427, 48 h
[5] = Inhibition of His-tagged catalytic domain Trypanosoma brucei brucei PDEB1 expressed in baculovirus infected insect Sf21 cells at 10 uM
Method in brief: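 Single-concentration screen of purified His-tagged TbrPDEB1 catalytic domain (0.25 µg) at 37°C in 10 mM Tris pH 7.4, 0.2 mg/ml BSA, 10 mM MgCl2, 25 µM cAMP and excess 5'-nucleotidase. Inhibitor in DMSO (2%, 5% or 10% final) preincubated 10 min before substrate. BioMol green phosphate read-out at 620 nm; percent inhibition of initial velocity versus vehicle control.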

[6] = system: Trypanosoma brucei brucei; test: Cytotoxicity against Trypanosoma brucei brucei at 100 uM

Structure (SMILES) | IC50 [1] | IC50 [3] | EC50 [4] | further results
COc1ccc(C2CNC(=O)C2)cc1OC1CCCC1 (stereo unspecified) [ROLIPRAM] | > 100 µM | – | – | –
COc1cc(C(=O)Nc2c(Cl)cncc2Cl)ccc1OC(C)=O | > 100 µM | – | – | –
OCCN(CCO)c1nc(N2CCCCC2)c2nc(N(CCO)CCO)nc(N3CCCCC3)c2n1 [DIPYRIDAMOLE] | 72 µM | – | – | inhibition [2]: > 50%
CS(=O)(=O)Oc1ccc2c(NC(N)=O)c(C(=O)c3ccc(Cl)cc3Cl)oc2c1 | > 10 µM | > 10 µM | – | –
COc1ccc(C(=O)Nc2c(Cl)cncc2Cl)cc1OC1CCCC1 | 4.7 µM | 11.4 µM | 9.57 µM | inhibition [2]: > 50%
COc1ccc(C(=O)Nc2c(Cl)cncc2Cl)c(Cl)c1OC | > 100 µM | – | – | –
Cc1noc(/C(=C/c2cccc(-c3cc(C(C)(C)S(C)(=O)=O)cc4cccnc34)c2)c2ccc(S(C)(=O)=O)cc2)n1 | – | – | – | inhibition [5]: > 50%
COc1cc(C(=O)Nc2c(Cl)cncc2Cl)cc(OC)c1OC | > 100 µM | – | > 100 µM | Activity [6]: 10%
COc1ccc(C(=O)Nc2c(Cl)cncc2Cl)cc1OC(C)C | > 30 µM | > 30 µM | 27.6 µM | –
CCCCOc1cc(C(=O)Nc2c(Cl)cncc2Cl)ccc1OC | 7.7 µM | 14.3 µM | 17.7 µM | –
CCCOc1cc(C(=O)Nc2c(Cl)cncc2Cl)ccc1OC | 13.6 µM | 9.4 µM | 13 µM | –
CCCCOc1cc(CC2CNC(=O)N2)ccc1OC (stereo unspecified) [RO-201724] | > 100 µM | – | – | –
COc1cc2ncnc(N3CC[C@@H](Oc4cnc5ccccc5n4)C3)c2cc1OC | – | – | – | inhibition [2]: > 55%
CCOc1cc(C(=O)Nc2c(Cl)cncc2Cl)ccc1OC | 16.5 µM | 34 µM | – | –
COc1ccc(C(=O)Nc2c(Cl)cncc2Cl)cc1OCc1ccccc1 | 12.5 µM | 11.2 µM | 10.1 µM | –
COc1ccc(C(=O)Nc2c(Cl)cncc2Cl)cc1OC | > 100 µM | > 100 µM | – | –
COc1cccc(Nc2c(C(N)=O)cnc3c(C)cc(S(=O)(=O)c4cccc(C(=O)N(C)C)c4)cc23)c1 | – | – | – | inhibition [5]: > 50%
CCOc1ccc(C(=O)Nc2c(Cl)cncc2Cl)cc1OCC | > 100 µM | – | – | –
COc1cc(Cl)c(C(=O)Nc2c(Cl)cncc2Cl)cc1OC | > 100 µM | – | – | –
COc1cc2c(cc1OC)-c1c/c(=N\c3c(C)cc(C)cc3C)n(C)c(=O)n1CC2 [TREQUINSIN] | 12 µM | 25.4 µM | 5.8 µM | inhibition [2]: > 50%
O=C(Nc1c(Cl)cncc1Cl)c1ccc(OC(F)F)c(OCC2CC2)c1 [ROFLUMILAST] | > 100 µM | – | – | –
